Activity calls are given as the source filed them.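 Rule for the calls, unless noted: active = Her2 level under about 52% in both replicate screens, with viability over 70% of control (limit read from the data); inconclusive = Her2 under the limit in one screen only, or viability under 70%; inactive = Her2 level above the set limit.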
Experiments:
[1] = Her2 expression decrease, cell viability multiplex – SKBR3 breast tumor cells, AlphaScreen, ATP viability, primary screen (AID 461); conditions: SKBR3 Her2 protein level, 18-24 h, measured here: SKBR3 viability, ATP luminescence, at 10 µM;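 for Her2 level: lower value means less Her2 protein in the cells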;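 for viability: percent of carrier control wells set as 100% viability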
[2] = target: Receptor tyrosine-protein kinase erbB-2 (Homo sapiens) (UniProt P04626); assay: as above; conditions: 18-24 h, at 10 µM, stronger effect = lower value
Receptor tyrosine-protein kinase erbB-2 (Homo sapiens), sequence (P04626 whole entry, looked up): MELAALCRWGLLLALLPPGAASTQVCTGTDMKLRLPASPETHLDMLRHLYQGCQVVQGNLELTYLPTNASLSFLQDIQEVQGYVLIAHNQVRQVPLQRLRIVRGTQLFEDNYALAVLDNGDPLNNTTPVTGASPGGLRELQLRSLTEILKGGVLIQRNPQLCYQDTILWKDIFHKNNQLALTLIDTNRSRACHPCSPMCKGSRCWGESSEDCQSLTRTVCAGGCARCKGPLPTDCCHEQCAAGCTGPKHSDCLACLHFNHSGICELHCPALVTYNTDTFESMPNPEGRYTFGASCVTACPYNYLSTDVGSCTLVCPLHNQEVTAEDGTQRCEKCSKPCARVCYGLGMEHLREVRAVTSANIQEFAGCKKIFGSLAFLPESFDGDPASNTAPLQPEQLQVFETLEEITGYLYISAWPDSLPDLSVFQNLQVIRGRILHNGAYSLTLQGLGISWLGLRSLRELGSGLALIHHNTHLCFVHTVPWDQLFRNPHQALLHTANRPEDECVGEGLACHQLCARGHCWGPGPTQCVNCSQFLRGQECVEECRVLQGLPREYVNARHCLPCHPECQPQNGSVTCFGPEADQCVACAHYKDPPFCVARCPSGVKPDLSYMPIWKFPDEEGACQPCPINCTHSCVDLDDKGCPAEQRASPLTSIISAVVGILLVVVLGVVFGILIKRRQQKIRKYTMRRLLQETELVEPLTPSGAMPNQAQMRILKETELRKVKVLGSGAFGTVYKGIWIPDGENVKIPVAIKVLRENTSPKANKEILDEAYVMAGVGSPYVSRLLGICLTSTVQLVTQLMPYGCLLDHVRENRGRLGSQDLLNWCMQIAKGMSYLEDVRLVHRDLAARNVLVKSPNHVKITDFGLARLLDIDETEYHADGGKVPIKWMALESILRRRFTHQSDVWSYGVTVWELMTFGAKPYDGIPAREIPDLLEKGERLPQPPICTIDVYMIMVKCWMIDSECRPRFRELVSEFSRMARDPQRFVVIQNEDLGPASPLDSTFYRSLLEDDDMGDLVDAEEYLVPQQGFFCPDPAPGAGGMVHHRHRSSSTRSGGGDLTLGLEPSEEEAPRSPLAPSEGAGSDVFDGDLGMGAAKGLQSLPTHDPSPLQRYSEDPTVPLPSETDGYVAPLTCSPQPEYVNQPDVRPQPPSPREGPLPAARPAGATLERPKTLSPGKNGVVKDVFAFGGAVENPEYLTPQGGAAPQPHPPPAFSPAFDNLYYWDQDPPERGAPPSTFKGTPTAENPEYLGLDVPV

[3] = reduced viability of SK-BR-3 breast cancer cells – cell-based, 24 h, human, pilot screen (AID 572;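 active = viability at or below 10% of carrier control in both of two separate runs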;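 note: compound exposure lasted between 18 and 24 h rather than exactly 24 h; 100% = carrier-treated control wells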); conditions: SK-BR-3 viability, CellTiter-Glo luminescence, at 10 µM, stronger effect = lower value
[4] = HUVEC growth inhibition – cell-based, human, primary screen (AID 575;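 active = viability at or below 30% in both replicate assays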;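 note: 100% = median of untreated cell wells with 0.1% DMSO on each plate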); conditions: HUVEC proliferation, CellTiter-Glo luminescence, 72 h; at 10 µM; stronger effect = lower value
Summary of the method: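 Assay system: primary human umbilical vein endothelial cells / Buffer or medium: endothelial basal medium with 2% FBS plus growth supplements / Compound dosing: one dose, 10 µM final, 0.1% DMSO / Timing: 72 h treatment at 37 °C / Signal: CTG luminescence / Benchmarks: 32 DMSO-only cell-control wells (high), 32 MePR drug-control wells (low) per plate / Plate: collagen-coated 384-well format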

[5] = H69AR cell proliferation blockers – human, duplicate replicates, primary screen (AID 580;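 active = viability at or under a set limit in both replicates, limit being median viability minus 3 SD, cut at about 48% in these data, passing the limit was not always enough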;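 note: 100% = mean luminescence of untreated wells and 0% = no signal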); conditions: H69AR lung tumor cells viability, ATP luminescence, 72 h; at 10 µM; stronger effect = lower value
[6] = MRP1 drug-resistance reversers in H69AR cells – cell-based, doxorubicin co-treatment, pilot screen (AID 601;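 active = viability loss from added drug above about 55%, and viability with drug at most 40%, in both replicates, limit read from the data, passing the limit was not always enough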); conditions: CellTiter-Glo, 72 h, at 10 µM; for differential viability (reversal): stronger effect = higher value
[7] = H69AR cells + 2 uM doxorubicin, measured here: viability with 2 uM doxorubicin, stronger effect = lower value
[8] = H69AR cells, compound alone cytotoxicity

SMILES | viability [1] | Her2 level [2] | viability [3] | viability [4] | viability [5] | differential viability (reversal) ([6]; H69AR cells + 2 uM doxorubicin) | viability [6, 7] | viability [6, 8]
Cc1ncc([N+](=O)[O-])n1CC(O)CCl (stereo not drawn) | 99.5% | 106% (inactive) | 99.5% (inactive) | 108% (inactive) | 104% (inactive) | 0.25% (inactive) | 104% | 104%
CCCC(=O)Nc1ncnc2c1ncn2[C@@H]1O[C@@H]2COP(=O)(O)O[C@H]2[C@H]1OC(=O)CCC | 102% | 104% (inactive) | 102% (inactive) | 109% (inactive) | 104% (inactive) | 13.3% (inactive) | 90.8% | 104%
CC1Cc2ccccc2N1NC(=O)c1ccc(Cl)c(S(N)(=O)=O)c1 (stereo not drawn) | 93.5% | 105% (inactive) | 93.5% (inactive) | 102% (inactive) | 91.4% (inactive) | 1.41% (inactive) | 90% | 91.4%
COc1ccc(-c2coc3cc(O)cc(O)c3c2=O)cc1 | 118% | 99% (inactive) | 118% (inactive) | 84.2% (inactive) | 68.8% (inactive) | -27% (inactive) | 95.8% | 68.8%
CS(=O)(=O)Nc1ccc([N+](=O)[O-])cc1Oc1ccccc1 | 118% | 103% (inactive) | 118% (inactive) | 106% (inactive) | 108% (inactive) | 10.3% (inactive) | 97.6% | 108%
CCCCOc1ccc(OCCCN2CCOCC2)cc1 | 96.5% | 108% (inactive) | 96.5% (inactive) | 91.7% (inactive) | 103% (inactive) | 7.79% (inactive) | 95.2% | 103%
COc1cc2nc(N3CCN(C(=O)C4CCCO4)CC3)nc(N)c2cc1OC (stereo not drawn) | 100% | 99% (inactive) | 100% (inactive) | 98.5% (inactive) | 91.6% (inactive) | -0.44% (inactive) | 92% | 91.6%
NC(Cc1ccc(Oc2ccc(O)cc2)cc1)C(=O)O (stereo not drawn) | 92.5% | 97% (inactive) | 92.5% (inactive) | 107% (inactive) | 80.8% (inactive) | 7.61% (inactive) | 73.1% | 80.8%
C[N+]12CCC(CC1)C(OC(=O)C(O)(c1ccccc1)c1ccccc1)C2 (stereo not drawn) | 97.5% | 96.5% (inactive) | 97.5% (inactive) | 100% (inactive) | 90.7% (inactive) | 11.9% (inactive) | 78.7% | 90.7%
CN1CCN2c3ccccc3Cc3ccccc3C2C1 (stereo not drawn) | 82.5% | 117% (inactive) | 82.5% (inactive) | 73.4% (inactive) | 90.2% (inactive) | 1.02% (inactive) | 89.1% | 90.2%
C[C@]12CC[C@H]3[C@@H](CCC4=CC(=O)CC[C@@]43C)[C@@H]1CC[C@@H]2C(=O)CO | 106% | 90.5% (inactive) | 106% (inactive) | 56.6% (inactive) | 78.6% (inactive) | -16.3% (inactive) | 94.9% | 78.6%
OCCOCCN1CCN(C(c2ccccc2)c2ccc(Cl)cc2)CC1 (stereo not drawn) | 79% | 80% (inactive) | 79% (inactive) | 90.1% (inactive) | 98.3% (inactive) | 9.31% (inactive) | 89% | 98.3%
C[C@]12CC[C@@H]3c4ccc(O[C@@H]5O[C@H](C(=O)O)[C@@H](O)[C@H](O)[C@H]5O)cc4CC[C@H]3[C@@H]1C[C@@H](O)[C@@H]2O | 102% | 92.5% (inactive) | 102% (inactive) | 89.5% (inactive) | 102% (inactive) | 17.1% (inactive) | 84.8% | 102%
COc1ccc(CN(CCN(C)C)c2ccccn2)cc1 | 91% | 104% (inactive) | 91% (inactive) | 97.4% (inactive) | 93.9% (inactive) | 19.5% (inactive) | 74.4% | 93.9%
Cn1c([N+](=O)[O-])cnc1COC(N)=O | 108% | 105% (inactive) | 108% (inactive) | 102% (inactive) | 102% (inactive) | 16.2% (inactive) | 85.7% | 102%
CCOC(=O)[C@H](CCc1ccccc1)N[C@@H](C)C(=O)N1CCC[C@H]1C(=O)O | 116% | 100% (inactive) | 116% (inactive) | 103% (inactive) | 88.6% (inactive) | -8.79% (inactive) | 97.4% | 88.6%
COc1ccc([C@@H]2Sc3ccccc3N(CCN(C)C)C(=O)[C@@H]2OC(C)=O)cc1 | 76% | 106% (inactive) | 76% (inactive) | 100% (inactive) | 92.1% (inactive) | -11.2% (inactive) | 103% | 92.1%
CC(C)C[C@H](NC(=O)[C@@H]1O[C@H]1C(=O)O)C(=O)NCCCCN=C(N)N | 100% | 104% (inactive) | 100% (inactive) | 86% (inactive) | 100% (inactive) | -2.29% (inactive) | 103% | 100%

SMILES | viability [1] | Her2 level [2] | viability [3] | viability [4] | viability [5] | differential viability (reversal) ([6]; H69AR cells + 2 uM doxorubicin) | viability [6, 7] | viability [6, 8]
CO[C@@]1(NC(=O)CSCC#N)C(=O)N2C(C(=O)O)=C(CSc3nnnn3C)CS[C@@H]21 | 110% | 136% (inactive) | 110% (inactive) | 97% (inactive) | 95% (inactive) | -5.77% (inactive) | 101% | 95%
O=C(O)CCCCCCC1C(=O)NC(=O)N1CCC(O)C1CCCCC1 (stereo not drawn) | 108% | 108% (inactive) | 108% (inactive) | 79.8% (inactive) | 99.3% (inactive) | -4.75% (inactive) | 104% | 99.3%
C[C@]12C=CC(=O)C=C1CC[C@H]1[C@@H]3C[C@@H](O)[C@](O)(C(=O)CO)[C@@]3(C)C[C@H](O)[C@@]12F | 94% | 110% (inactive) | 94% (inactive) | 101% (inactive) | 106% (inactive) | -2.81% (inactive) | 109% | 106%
CCCCN(CCCC)CCCOC(=O)c1ccc(N)cc1 | 92% | 106% (inactive) | 92% (inactive) | 111% (inactive) | 90.7% (inactive) | -8.53% (inactive) | 99.2% | 90.7%
Cc1cccc(C)c1NC(=O)C1CCCCN1C (stereo not drawn) | 108% | 101% (inactive) | 108% (inactive) | 104% (inactive) | 99.7% (inactive) | 12% (inactive) | 87.7% | 99.7%
NS(=O)(=O)c1cc2c(cc1Cl)NC(C1C[C@H]3C=C[C@@H]1C3)NS2(=O)=O (stereo partly drawn) | 110% | 130% (inactive) | 110% (inactive) | 88.3% (inactive) | 92.7% (inactive) | -10.8% (inactive) | 104% | 92.7%
N=c1c[n+](N2CCOCC2)[n-]o1 | 114% | 100% (inactive) | 114% (inactive) | 97.7% (inactive) | 96.5% (inactive) | -4.17% (inactive) | 101% | 96.5%
Cc1cn([C@H]2C[C@H](N=[N+]=[N-])[C@@H](CO)O2)c(=O)[nH]c1=O | 91.5% | 90% (inactive) | 91.5% (inactive) | 104% (inactive) | 96.5% (inactive) | 4.1% (inactive) | 92.4% | 96.5%
Nc1ccc(S(=O)(=O)Nc2ncccn2)cc1 | 96.5% | 100% (inactive) | 96.5% (inactive) | 91.4% (inactive) | 104% (inactive) | 5.02% (inactive) | 98.7% | 104%
Cc1onc(-c2ccccc2)c1C(=O)N[C@@H]1C(=O)N2[C@@H]1SC(C)(C)[C@@H]2C(=O)O | 108% | 100% (inactive) | 108% (inactive) | 91.1% (inactive) | 101% (inactive) | 0% (inactive) | 101% | 101%
CN1CCCN=C1COC(=O)C(O)(c1ccccc1)C1CCCCC1 (stereo not drawn) | 95% | 79.5% (inactive) | 95% (inactive) | 95% (inactive) | 91.6% (inactive) | 3.15% (inactive) | 88.4% | 91.6%
N[C@@H](Cc1cc(I)c(Oc2ccc(O)c(I)c2)c(I)c1)C(=O)O | 100% | 87% (inactive) | 100% (inactive) | 86.9% (inactive) | 97.6% (inactive) | 6.87% (inactive) | 90.8% | 97.6%
O=C(O)c1cc(=O)c2c(OCC(O)COc3cccc4oc(C(=O)O)cc(=O)c34)cccc2o1 | 102% | 102% (inactive) | 102% (inactive) | 121% (inactive) | 106% (inactive) | 14.7% (inactive) | 91.5% | 106%
Nc1ccc2[nH]ncc2c1 | 80.5% | 106% (inactive) | 80.5% (inactive) | 84.1% (inactive) | 100% (inactive) | -6.96% (inactive) | 107% | 100%
CN(C)[C@@H]1C(=O)C(C(N)=O)=C(O)[C@@]2(O)C(=O)C3=C(O)c4c(O)ccc(Cl)c4[C@@H](O)[C@H]3C[C@@H]12 | 140% | 108% (inactive) | 140% (inactive) | 101% (inactive) | 84.2% (inactive) | 0.66% (inactive) | 83.6% | 84.2%
S=C(N=Nc1ccccc1)NNc1ccccc1 | 118% | 90% (inactive) | 118% (inactive) | 80% (inactive) | 81.4% (inactive) | -6.66% (inactive) | 88% | 81.4%
CCCCCCCC(=O)OCC(=O)[C@@]1(O)CC[C@H]2[C@@H]3CCC4=CC(=O)CC[C@]4(C)[C@H]3[C@@H](O)C[C@@]21C | 120% | 102% (inactive) | 120% (inactive) | 97.6% (inactive) | 102% (inactive) | -5.05% (inactive) | 107% | 102%
CC[N+](C)(C)Cc1ccccc1Br | 102% | 92% (inactive) | 102% (inactive) | 107% (inactive) | 98.8% (inactive) | -4.18% (inactive) | 103% | 98.8%

Reference: PubChem BioAssay
